The values that follow come from ChEMBL document CHEMBL1129607, “Paracyclophanes: a novel class of water-soluble inhibitors of HIV proteinase” (J Med Chem, 1996).

Series [1] has as its system Human immunodeficiency virus 1. The series is described as follows: Antiviral activity against HIV-1 IIIB induced cytopathic effect in de novo infected MT-4 cells. Format: functional, organism-based. To be noted: Human immunodeficiency virus 1, MT4. The method in brief:
(§1)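 MT4 cells were infected de novo with HIV-1 IIIB or HIV-2 EHO, and compound was added after adsorption. Mock-infected cells were run in parallel. After 5 days, viability was read spectrophotometrically by in situ MTT reduction.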

The target in series [2] is T1, Human immunodeficiency virus type 1 protease (Human immunodeficiency virus 1, UniProt Q72874). The series is described as follows: Inhibition of HIV-1 proteinase was assayed in infected MT-4 cells. The class given is cell-based, MT4.
Series [3] is described as follows: Area Under Curve was measured by ploting the graph between concentration verses time. Format: ADME. The method in brief: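 Female Balb/c mice (n = 2 per time point) were fasted 24 h before and throughout the study, with water ad libitum. Compound was given by oral gavage at 125 mg/kg in a microemulsion formulation. Plasma levels were measured by solid-phase extraction and HPLC.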

In a further series the target is Cathepsin D (Homo sapiens, UniProt P07339). The series is described as follows: The compound was tested for inhibition of Human Cathepsin D.
Chain of Cathepsin D (P07339 65-162 limits assumed): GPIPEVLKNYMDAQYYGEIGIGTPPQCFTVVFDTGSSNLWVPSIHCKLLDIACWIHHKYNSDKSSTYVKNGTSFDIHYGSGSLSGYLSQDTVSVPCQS
Chain of Cathepsin D (P07339 169-412 limits assumed): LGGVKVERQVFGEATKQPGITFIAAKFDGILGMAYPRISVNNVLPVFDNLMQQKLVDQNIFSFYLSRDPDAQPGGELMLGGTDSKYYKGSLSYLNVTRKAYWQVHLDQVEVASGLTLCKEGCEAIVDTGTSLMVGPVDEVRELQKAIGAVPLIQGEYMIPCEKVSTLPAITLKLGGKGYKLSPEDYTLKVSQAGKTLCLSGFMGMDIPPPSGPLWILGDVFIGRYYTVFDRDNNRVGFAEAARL
Series [4] relates to MT4. The series is described as follows: Antiviral activity for inhibition of HIV-2 proteinase was assayed in infected MT-4 cells. The class given is functional, cell-based. To be noted: Homo sapiens.
Series [5] can be described thus: Inhibitory concentration against HIV-1 strain IIIB infected T4 lymphocytes. The class given is functional, cell-based. Put shortly:
(§2)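 T4-lymphocytes were purified from healthy donor human […] and stimulated with PHA. Cells were infected with HIV-1 IIIB or HIV-2 MS and kept in IL-2 medium. Compound was added after stimulation and virus adsorption. Every 3-4 days, half the supernatant was replaced with fresh IL-2 medium containing compound.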

Series [6] can be described thus: Inhibitory concentration against HIV-2 strain MS infected T4 lymphocytes. The class given is functional, cell-based. Put shortly:
as §2

A short description of series [7]: Aqueous solubility in phosphate buffer of pH 7.4.
Series [8] relates to MT4. The experiment in a line: Antiviral activity against HIV-2 induced cytopathic effect in de novo infected MT-4 cells. Format: functional, cell-based. As to conditions: Homo sapiens. Put shortly:
as §1
In general terms: Damage to the host cells serves as the signal in cytopathic effect assays.

In series [9] the target is T1, Human immunodeficiency virus type 1 protease. The experiment in a line: Compound was tested for inhibition of HIV-1 protease was assayed in infected MT-4 cells. Format: cell-based, MT4.

In brackets after ≈: the same amount, converted by molar mass. Bounds are passed on as bounds.

For orientation: IC50 means the concentration that inhibits the measured activity by half. High values mean weaker potency in that assay, low ones greater potency in that assay. `CC(C)[C@H](NC(=O)OCc1ccccc1)C(=O)N[C@@H](Cc1ccccc1)[C@@H](O)[C@H]1NCc2ccc(cc2)OCCOCCOCCOCCNC(=O)[C@H](C(C)C)NC1=O` returned an IC50 in series [1] of 0.052 µM.

By Ki is commonly meant the dissociation constant of the complex between target and ligand, obtained from inhibition or displacement. In series [1], `CC(C)[C@H](NC(=O)OCc1ccccc1)C(=O)N[C@@H](Cc1ccccc1)[C@@H](O)[C@H]1NCc2cccc(c2)OCCOCCOCCNC(=O)[C@H](C(C)C)NC1=O` registered an IC50 of 0.211 µM. The molecule further had an inhibition constant Ki in series [2] of 0.0077 µM.

`CC(C)[C@@H]1NC(=O)[C@@H]([C@H](O)[C@H](Cc2ccccc2)NC(=O)OC(C)(C)C)NCc2ccc(cc2)OCCOCCOCCOCCNC1=O`: the 50% inhibitory concentration (IC50) in [1] is 1.17 µM. Also, in series [2], the Ki amounted to 0.0232 µM.

`CC(C)[C@@H]1NC(=O)[C@@H]([C@H](O)[C@H](Cc2ccccc2)NC(=O)OC(C)(C)C)NCc2ccc(cc2)OCCOCCNC1=O` returned a concentration for half-maximal inhibition (IC50) in [1] of 0.45 µM. For the same molecule, the Ki in series [2] was determined as 0.014 µM.

In series [1], `CC(C)[C@H](NC(=O)OCc1ccccc1)C(=O)N[C@@H](Cc1ccccc1)[C@@H](O)[C@H]1NCc2ccc(cc2)OCCCCNC(=O)[C@H](C(C)C)NC1=O` showed an IC50 of 0.027 µM.

As to `CC(C)[C@@H]1NC(=O)[C@@H]([C@H](O)[C@H](Cc2ccccc2)NC(=O)O[C@H]2CCOC2)NCc2ccc(cc2)OCCOCCOCCNC1=O`, the IC50 in series [1] stood at 0.198 µM.

A word on the AUC: it is concentration integrated over time. `CC(C)[C@H](NC(=O)OCc1ccccc1)C(=O)N[C@@H](Cc1ccccc1)[C@@H](O)[C@H]1NCc2ccc(cc2)OCCOCCOCCNC(=O)[C@H](C(C)C)NC1=O` returned an AUC in [3] below 0.4 µM·h. The IC50 against Cathepsin D is above 10 µM; in series [1], 0.016 µM; in the series on MT4 [4] it was 0.037 µM; in series [5], 0.0031 µM; in [6], 0.017 µM. In [2], this molecule yielded a Ki of 0.0069 µM.

Turning to `CC(C)[C@@H]1NC(=O)[C@@H]([C@H](O)[C@H](Cc2ccccc2)NC(=O)OC(C)(C)C)NCc2cccc(c2)OCCOCCOCCNC1=O`, the IC50 in series [1] worked out at 3 µM. In series [2], this molecule came in with a Ki of 0.208 µM.

On to `CC(C)[C@@H]1NC(=O)[C@@H]([C@H](O)[C@H](Cc2ccccc2)NC(=O)[C@@H](NC(=O)OCc2ccccc2)C(C)(C)C)NCc2ccc(cc2)OCCOCCNC1=O`, for which, in series [3], the exposure (AUC) is 4.7 µM·h. The IC50 against Cathepsin D is above 10 µM; in [1], 0.015 µM. Besides, the affinity in series [2] corresponds to a Ki of 0.008 µM.

Broadly, the solubility is how much of the substance goes into solution per volume. `COc1ccc(CN[C@@H](C(=O)N[C@H](C(=O)NCc2nc3ccccc3[nH]2)C(C)C)[C@H](O)[C@H](Cc2ccccc2)NC(=O)[C@@H](NC(=O)OCc2ccccc2)C(C)C)cc1` registered an AUC in [3] below 0.4 µM·h. In series [7], this molecule had a solubility below 10 µM. This molecule registered a 50% inhibitory concentration (IC50) in series [1] of 0.029 µM.

Molecule `CC(C)[C@@H]1NC(=O)[C@@H]([C@H](O)[C@H](Cc2ccccc2)NC(=O)O[C@H]2CCOC2)NCc2ccc(cc2)OCCOCCNC1=O` had an IC50 in series [1] of 0.157 µM. Further, in series [2], the inhibition constant Ki was 0.0082 µM.

For `CC(C)[C@H](NC(=O)OCc1ccccc1)C(=O)N[C@@H](Cc1ccccc1)[C@@H](O)[C@H]1NCc2ccc(cc2)OCCOCCNC(=O)[C@H](C(C)C)NC1=O`, the IC50 is above 10 µM on Cathepsin D and 0.021 µM in [1]. Also, the Ki in series [2] amounted to 0.0079 µM.

Take `CC(C)[C@@H]1NC(=O)[C@@H]([C@H](O)[C@H](Cc2ccccc2)NC(=O)OC(C)(C)C)NCc2ccc(cc2)OCCOCCOCCNC1=O`: the IC50 in [1] was found to be 0.169 µM.

Regarding `CC(C)[C@H](NC(=O)OCc1ccccc1)C(=O)N[C@@H](Cc1ccccc1)[C@@H](O)[C@H]1NCc2cccc(c2)OCCOCCNC(=O)[C@H](C(C)C)NC1=O`, inhibition in [1] was half-maximal at 0.06 µM (IC50).

In series [1], `CC(C)[C@@H]1NC(=O)[C@@H]([C@H](O)[C@H](Cc2ccccc2)NC(=O)OC(C)(C)C)NCc2cccc(c2)OCCOCCNC1=O` showed a half-maximal inhibitory concentration (IC50) of 0.935 µM. This IC50 lies about 16-fold higher than the previous one.

Regarding `CC(C)[C@@H]1NC(=O)[C@@H]([C@H](O)[C@H](Cc2ccccc2)NC(=O)[C@@H](NC(=O)CSc2nncn2C)C(C)(C)C)NCc2ccc(cc2)OCCOCCNC1=O`, in [7], the solubility amounted to 1710 µM (≈ 1310 µg/mL). In series [1], this molecule registered a half-inhibitory concentration (IC50) above 3 µM. The molecule further came in with a Ki in series [2] of 0.0111 µM.

As for `COc1ccc(CN[C@@H](C(=O)N[C@@H]2c3ccccc3C[C@H]2O)[C@H](O)[C@H](Cc2ccccc2)NC(=O)[C@@H](NC(=O)OCc2ccccc2)C(C)C)cc1`, in series [3], the AUC is 82.5 µM·h. In addition, in [7], the solubility is below 10 µM. Moreover, the IC50 is above 10 µM at Cathepsin D, 0.242 µM in series [1] and 0.843 µM in the series with MT4 [8]. The molecule also showed a Ki in series [9] of 0.0095 µM.

`CC(C)[C@@H]1NC(=O)[C@@H]([C@H](O)[C@H](Cc2ccccc2)NC(=O)OC(C)(C)C)NCc2ccc(cc2)OCCCCNC1=O` came in with an IC50 in series [1] of 1.81 µM. This molecule also registered an inhibition constant Ki in [9] of 0.017 µM.

Molecule `CC(C)[C@@H]1NC(=O)[C@@H]([C@H](O)[C@H](Cc2ccccc2)NC(=O)OC(C)(C)C)NCc2cccc(c2)OCCCCNC1=O` came in with a 50% inhibitory concentration (IC50) in series [1] of 0.335 µM.

In the case of `CC(C)[C@H](NC(=O)OCc1ccccc1)C(=O)N[C@@H](Cc1ccccc1)[C@@H](O)[C@H]1NCc2cccc(c2)OCCCCNC(=O)[C@H](C(C)C)NC1=O`, the IC50 in series [1] was 0.029 µM.
